# According to ChEMBL document CHEMBL3769342, “Supramolecular Inhibition of Neurodegeneration by a Synthetic Receptor” (ACS Med Chem Lett, 2015):
# The source made the active and inactive calls. The rule behind the calls is not given here.
# Legend:
# [1] = Binding affinity to MPTP at 0.5 equivalents of compound by 1H NMR analysis
# [2] = Binding affinity to MPTP assessed as upfield shift resonance at 1.2 equivalents of compound by 1H NMR analysis
# [3] = Binding affinity to MPP+ assessed as upfield shift resonance at 1.2 equivalents of compound by 1H NMR analysis
# [4] = Binding affinity to MPTP in PBS buffer solution at pH 7.4 by UV-vis titration method
# Outline: (§1)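 UV-vis titration in 0.01 M PBS, pH 7.4: host added in increasing amounts to the guest solution. Guest absorbance followed at 242 nm, plotted against host concentration and fitted by nonlinear least squares to a 1:1 model to give Ka.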
# [5] = Binding affinity to MPP+ in PBS buffer solution at pH 7.4 by UV-vis titration method; outline: as §1
# [6] = Binding affinity to MPTP by ESI-MS analysis
# [7] = Binding affinity to MPP+ by ESI-MS analysis
# [8] = organism: Danio rerio; assay: Neuroprotective activity against MPTP-induced tyrosine hydroxylase deficiency in zebrafish larval brain assessed as tyrosine hydroxylase viability in neuron at 100 uM after 48 hrs by immunofluorescence assay (reference value: 49.93 +/- 5.26%); type: functional
# [9] = organism: Danio rerio; assay: Neurotoxicity in zebrafish model of MPTP-induced tyrosine hydroxylase defeciency assessed as phenotypic changes at 100 uM after 48 hrs by immunofluorescence assay; type: organism-based; conditions: in vivo
# [10] = Neurotoxicity in zebrafish larvae assessed as tyrosine hydroxylase viability in neuron at 100 uM after 48 hrs by immunofluorescence assay relative to control; type: organism-based, Danio rerio; conditions: tyrosine hydroxylase-positive neurons, read-out: Activity
# [11] = organism: Danio rerio; assay: Neuroprotective activity against MPTP-induced locomotion defeciency in zebrafish larvae assessed as swimming distance at 100 uM incubated for 5 days measured for 45 mins by automated video tracking system based method (reference value: 1368.76 +/- 404.62 cm); type: functional
# [12] = organism: Danio rerio; assay: Neurotoxicity in zebrafish larvae assessed as swimming distance at 100 uM incubated for 5 days measured for 45 mins by automated video tracking system based method (reference value: 3773.21 +/- 386.24 cm); type: ADME, organism-based; conditions: in vivo
structure (smiles),measurement,setting,value
O=C1N2CN3C(=O)N4CN5C(=O)N6CN7C(=O)N8CN9C(=O)N%10CN%11C(=O)N%12CN%13C(=O)N%14CN1[C@H]1[C@@H]2N2CN%15C(=O)N(CN%16C(=O)N(CN%17C(=O)N(CN%18C(=O)N(CN%19C(=O)N(CN%20C(=O)N(CN1C2=O)[C@H]%14[C@@H]%20%13)[C@H]%12[C@@H]%19%11)[C@H]%10[C@@H]%189)[C@H]8[C@@H]%177)[C@H]6[C@@H]%165)[C@H]4[C@@H]%153,Activity,[1],Active
same,Activity,[2],< 1 ppm
same,Activity,[3],Active
same,Ka,[4],4.8 ×10⁴ /M
same,Ka,[5],1.05 ×10⁵ /M
same,Activity,[6],Active
same,Activity,[7],Active
same,Activity,[8],79.44%
same,Activity,[9],Non-toxic
same,"viability at 48 h, 100 µM",[10],91%
same,Activity,[11],3487.02 cm
same,Activity,[12],4167.89 cm
